Reference: ChEMBL document CHEMBL5257122, “Structure-Activity relationships of replacements for the triazolopyridazine of Anti-Cryptosporidium lead SLU-2633” (Bioorg Med Chem, 2023)

Assays:
[1] = Dissociation constant, pKa of compound; type: physicochemical
Summary of the method: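 Basic pKa calculated in silico (CDD Vault, method of Lu et al.), not measured.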

[2] = test system: HCT-8; experiment: Cytotoxicity against human HCT-8 cells assessed as reduction in cell growth; type: functional
[3] = Lipophilicity, logP of the compound; type: physicochemical; settings: octanol/water
Summary of the method: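 LogP calculated in silico (CDD Vault, method of Gedeck et al.) as an estimate of lipophilicity.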

[4] = test system: Cryptosporidium parvum; experiment: Antiparasitic activity against Cryptosporidium parvum infected in human HCT-8 cells assessed as parasitic growth inhibition measured for 48 hrs by fluorescence microscopic analysis; type: functional, organism-based; settings: HCT-8, 48 h
Summary of the method: (§1)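 C. parvum Iowa isolate oocysts excysted (10 mM HCl, 10 min, 37 °C; then 2 mM sodium taurocholate in PBS, 10 min, 16 °C) and used to infect near-confluent HCT-8 monolayers. Compound added after 3 h, then 45 h more at 37 °C, 5% CO₂. Fixed, stained with fluorescein-Vicia villosa lectin (vacuoles) and Hoechst (nuclei), imaged and counted automatically. 9-point dose-response, ≥2 experiments, n=8 per dose.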

[5] = target: T1, Voltage-gated inwardly rectifying potassium channel KCNH2 (Homo sapiens, UniProt Q12809); experiment: Inhibition of hERG in CHO cells at 10 uM by automated patch clamp method relative to control; type: toxicity, cell-based
T1 sequence (Q12809 whole entry): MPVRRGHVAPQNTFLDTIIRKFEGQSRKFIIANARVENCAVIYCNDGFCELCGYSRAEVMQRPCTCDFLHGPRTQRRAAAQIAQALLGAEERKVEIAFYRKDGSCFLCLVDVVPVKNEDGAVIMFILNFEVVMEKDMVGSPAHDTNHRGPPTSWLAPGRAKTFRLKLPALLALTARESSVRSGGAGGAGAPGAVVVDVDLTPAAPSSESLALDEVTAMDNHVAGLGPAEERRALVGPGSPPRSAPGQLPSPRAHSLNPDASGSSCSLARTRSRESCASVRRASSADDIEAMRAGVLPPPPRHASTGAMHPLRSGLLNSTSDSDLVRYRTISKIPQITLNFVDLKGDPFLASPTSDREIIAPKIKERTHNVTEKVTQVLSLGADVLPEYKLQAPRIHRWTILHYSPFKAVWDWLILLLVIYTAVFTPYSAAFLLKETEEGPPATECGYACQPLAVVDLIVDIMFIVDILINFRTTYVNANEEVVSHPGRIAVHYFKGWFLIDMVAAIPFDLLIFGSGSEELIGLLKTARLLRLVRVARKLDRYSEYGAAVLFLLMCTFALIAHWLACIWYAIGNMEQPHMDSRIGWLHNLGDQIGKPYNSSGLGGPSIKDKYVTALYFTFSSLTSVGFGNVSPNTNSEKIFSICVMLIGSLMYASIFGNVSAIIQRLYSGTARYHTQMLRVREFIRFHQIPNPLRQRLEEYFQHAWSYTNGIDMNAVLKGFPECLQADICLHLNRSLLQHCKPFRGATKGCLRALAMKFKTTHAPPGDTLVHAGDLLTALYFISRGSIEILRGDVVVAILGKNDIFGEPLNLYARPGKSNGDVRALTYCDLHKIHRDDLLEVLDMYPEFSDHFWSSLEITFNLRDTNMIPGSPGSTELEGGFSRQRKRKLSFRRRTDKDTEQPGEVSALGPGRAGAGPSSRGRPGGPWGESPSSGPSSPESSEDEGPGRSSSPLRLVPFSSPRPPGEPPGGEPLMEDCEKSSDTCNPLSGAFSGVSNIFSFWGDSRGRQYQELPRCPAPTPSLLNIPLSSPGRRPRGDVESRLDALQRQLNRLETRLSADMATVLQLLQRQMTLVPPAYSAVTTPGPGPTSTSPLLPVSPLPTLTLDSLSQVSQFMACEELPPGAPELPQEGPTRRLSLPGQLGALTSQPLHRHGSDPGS
Summary of the method: (§2)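 hERG expressed in CHO cells, automated patch-clamp electrophysiology. Tail current inhibition measured at 1, 10 and 30 μM, each in duplicate, and reported as the average % inhibition.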

[6] = target: T1, Voltage-gated inwardly rectifying potassium channel KCNH2; experiment: Inhibition of hERG in CHO cells at 1 uM by automated patch clamp method relative to control; type: toxicity, cell-based; summary of the method: as §2
[7] = target: T1, Voltage-gated inwardly rectifying potassium channel KCNH2; experiment: Displacement of [3H]-dofetilide from human ERG at 10 uM relative to control; type: toxicity
Summary of the method: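 Radioligand binding against human hERG potassium channel: % inhibition of [³H]-dofetilide binding by test compound at 10 μM.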

[8] = target: T1, Voltage-gated inwardly rectifying potassium channel KCNH2; experiment: Inhibition of hERG in CHO cells at 30 uM by automated patch clamp method relative to control; type: toxicity, cell-based; summary of the method: as §2
[9] = test system: Cryptosporidium parvum; experiment: Antiparasitic activity against Cryptosporidium parvum assessed as reduction in parasitic growth; type: functional, organism-based; summary of the method: as §1

| Compound | EC50 [4] [µM] | also measured |
| --- | --- | --- |
| O=C(Cc1ccc(Cl)c(Cl)c1)N1CCN(c2ccc3nncn3n2)CC1 |  | pKa [1]: 5.9; CC50 [2]: > 100 µM; logP [3]: 3 |
| O=C(Nc1ccc(Cl)c(Cl)c1)N1CCN(c2ccc3nncn3n2)CC1 |  | pKa [1]: 5.9; logP [3]: 4 |
| O=C(Cc1ccc(Cl)c(Cl)c1)N1CCN(c2ncccn2)CC1 | > 50 |  |
| Cc1cc2nncn2nc1N1CCN(C(=O)Cc2ccc(Cl)c(Cl)c2)CC1 | 23 |  |
| O=C(Cc1ccc(Cl)c(Cl)c1)N1CCN(C2=Nn3cnnc3CC2)CC1 | 1.2 | pKa [1]: 4.4; inhibition (INH) [5]: 34%; inhibition (INH) [6]: 8.7%; logP [3]: 1.8; Activity [7]: 15%; inhibition (INH) [8]: 61% |
| Cc1nnc2ccc(N3CCN(C(=O)Nc4ccc(Cl)c(Cl)c4)CC3)nn12 | 26 |  |
| O=C(Cc1ccc(Cl)c(Cl)c1)N1CCN(c2ccc3ncccc3n2)CC1 | 38 |  |
| O=C(Cc1ccc(Cl)c(Cl)c1)N1CCN(c2ccc3cc[nH]c3n2)CC1 | 30 |  |
| Cc1cc(N2CCN(C(=O)Nc3ccc(Cl)c(Cl)c3)CC2)nn2cnnc12 | 24 |  |
| O=C(O)c1cn2nc(N3CCN(C(=O)Cc4ccc(Cl)c(Cl)c4)CC3)ccc2n1 | > 50 |  |
| CCOC(=O)c1cn2nc(N3CCN(C(=O)Cc4ccc(Cl)c(Cl)c4)CC3)ccc2n1 | 58 |  |
| O=C(Cc1ccc(Cl)c(Cl)c1)N1CCN(c2cc3ccncc3cn2)CC1 | 50 |  |
| O=C(Nc1nc2cc(N3CCN(C(=O)Cc4ccc(Cl)c(Cl)c4)CC3)ccc2s1)c1ccccc1 | 93 |  |
| Cc1cc2nncn2nc1N1CCN(C(=O)Nc2ccc(Cl)c(Cl)c2)CC1 | 25 |  |
| O=C(Cc1ccc(Cl)c(Cl)c1)N1CCN(c2nccc(C(F)(F)F)n2)CC1 | > 50 |  |
| O=C(Cc1ccc(Cl)c(Cl)c1)N1CCN(c2ncc([N+](=O)[O-])s2)CC1 | 20 |  |
| O=C(Cc1ccc(Cl)c(Cl)c1)N1CCN(c2ccc3[nH]c(=O)sc3c2)CC1 | > 50 |  |
| O=C(Cc1ccc(Cl)c(Cl)c1)N1CCN(c2ccc3nnc(Cl)n3n2)CC1 | 29 |  |
| Cc1cc(N2CCN(C(=O)Cc3ccc(Cl)c(Cl)c3)CC2)nn2cnnc12 | 61 |  |
| Nc1cn2nc(N3CCN(C(=O)Cc4ccc(Cl)c(Cl)c4)CC3)ccc2n1 | > 50 |  |
| O=C(Cc1ccc(Cl)c(Cl)c1)N1CCN(c2ccc3nnc(C(F)(F)F)n3n2)CC1 | 29 |  |
| O=C(Cc1ccc(Cl)c(Cl)c1)N1CCN(c2ccc3ccccc3n2)CC1 | 46 |  |
| CC(C)(C)OC(=O)N1CCN(C(=O)Cc2ccc(Cl)c(Cl)c2)CC1 | > 50 |  |

| Compound | EC50 [4] [µM] | also measured |
| --- | --- | --- |
| O=C(Cc1ccc(Cl)c(Cl)c1)N1CCN(c2ccc3nnc(-c4ccccc4)n3n2)CC1 | 15 |  |
| Cc1nc2nc(N3CCN(C(=O)Cc4ccc(Cl)c(Cl)c4)CC3)ccc2s1 | 18 |  |
| O=C(Nc1ccc(Cl)c(Cl)c1)N1CCN(C2=Nn3cnnc3CC2)CC1 | 13 | logP [3]: 2.3 |
| Cc1nccc(N2CCN(C(=O)Cc3ccc(Cl)c(Cl)c3)CC2)n1 | > 50 |  |
| O=C(Nc1ccc(Cl)c(Cl)c1)N1CCN(c2ncc(C(F)(F)F)cn2)CC1 | > 25 |  |
| Cc1nnc2ccc(N3CCN(C(=O)Cc4ccc(Cl)c(Cl)c4)CC3)nn12 | 30 |  |
| O=C(Cc1ccc(Cl)c(Cl)c1)N1CCN(c2nc3ccccc3o2)CC1 | > 50 |  |
| O=C(Cc1ccc(Cl)c(Cl)c1)N1CCNCC1 | > 50 |  |
| O=C(Nc1ccc(Cl)c(Cl)c1)N1CCN(c2ccc3nnc(Cl)n3n2)CC1 | 12 |  |
| O=C(Cc1ccc(Cl)c(Cl)c1)N1CCN(c2ccc3nnc(-c4ccncc4)n3n2)CC1 | > 50 |  |
| O=C(Cc1ccc(Cl)c(Cl)c1)N1CCN(c2ccc3nnc(Cc4ccccc4)n3n2)CC1 | 16 |  |
| CNc1nccc(N2CCN(C(=O)Nc3ccc(Cl)c(Cl)c3)CC2)n1 | > 25 |  |
| O=C(Cc1ccc(Cl)c(Cl)c1)N1CCN(c2ccccn2)CC1 | > 50 |  |
| O=C(Cc1ccc(Cl)c(Cl)c1)N1CCN(c2ccc3nccn3n2)CC1 | 63 |  |
| Nc1nc2nc(N3CCN(C(=O)Cc4ccc(Cl)c(Cl)c4)CC3)ccc2s1 | 3.2 | pKa [1]: 5.9; Activity [7]: 34% |
| O=C(Cc1ccc(Cl)c(Cl)c1)N1CCN(c2ccc3nnc(N4CCOCC4)n3n2)CC1 | 48 |  |
| O=C(Cc1ccc(Cl)c(Cl)c1)N1CCN(c2ccc3[nH]ncc3n2)CC1 | 28 |  |
| O=C(Cc1ccc(Cl)c(Cl)c1)N1CCN(c2ccc3nc[nH]c3c2)CC1 | 20 |  |
| Cn1ncc2nc(N3CCN(C(=O)Cc4ccc(Cl)c(Cl)c4)CC3)ccc21 | > 50 |  |
| O=C(Cc1ccc(Cl)c(Cl)c1)N1CCN(c2ccc3nnc(-c4ccnc(C(F)(F)F)c4)n3n2)CC1 | 6.1 | pKa [1]: 6; Activity [7]: 95% |
| O=C(Nc1ccc(Cl)c(Cl)c1)N1CCN(c2cn3ccnc3cn2)CC1 | > 25 |  |
| O=C(Nc1nc2nc(N3CCN(C(=O)Cc4ccc(Cl)c(Cl)c4)CC3)ccc2s1)c1ccncc1 | 7.3 |  |
| COc1ccc(N2CCN(C(=O)Cc3ccc(Cl)c(Cl)c3)CC2)nn1 | 57 |  |

| Compound | EC50 [4] [µM] | also measured |
| --- | --- | --- |
| O=C(Cc1ccc(Cl)c(Cl)c1)N1CCN(c2ccc3nc(C(=O)N4CCOCC4)cn3n2)CC1 | > 50 |  |
| O=C(Cc1ccc(Cl)c(Cl)c1)N1CCN(c2ccc3nn(Cc4ccccc4)cc3n2)CC1 | 7.8 | pKa [1]: 6.2; Activity [7]: 80% |
| O=C(Cc1ccc(Cl)c(Cl)c1)N1CCN(c2ccn3nccc3n2)CC1 | 47 |  |
| CCCCOC(=O)c1cn2nc(N3CCN(C(=O)Cc4ccc(Cl)c(Cl)c4)CC3)ccc2n1 | 23 |  |
| O=C(Cc1ccc(Cl)c(Cl)c1)N1CCN(c2ccccc2)CC1 | 42 | pKa [1]: 3; Activity [7]: 2% |
| O=C(Nc1ccc(Cl)c(Cl)c1)N1CCN(c2ccc3nccn3n2)CC1 | 16 | pKa [1]: 6.4; Activity [7]: 77% |
| Nc1nnc2ccc(N3CCN(C(=O)Cc4ccc(Cl)c(Cl)c4)CC3)nn12 | 65 |  |
| Cc1nc2cc(N3CCN(C(=O)Cc4ccc(Cl)c(Cl)c4)CC3)ccc2s1 | 14 |  |
| Cc1cccc(N2CCN(C(=O)Cc3ccc(Cl)c(Cl)c3)CC2)n1 | 36 |  |
| Nc1nc2cc(N3CCN(C(=O)Cc4ccc(Cl)c(Cl)c4)CC3)ccc2s1 | 16 |  |
| CN(C)C(=O)c1cn2nc(N3CCN(C(=O)Cc4ccc(Cl)c(Cl)c4)CC3)ccc2n1 | 38 |  |
| O=C(Cc1ccc(Cl)c(Cl)c1)N1CCN(c2nc3ccccc3s2)CC1 | 36 |  |
| O=C(Cc1ccc(Cl)c(Cl)c1)N1CCN(c2ccc(C(F)(F)F)nn2)CC1 | 49 |  |
| O=C(Nc1nc2nc(N3CCN(C(=O)Cc4ccc(Cl)c(Cl)c4)CC3)ccc2s1)c1ccccc1 | 2.9 | pKa [1]: 7.7; Activity [7]: 47% |
| O=C(Cc1ccc(Cl)c(Cl)c1)N1CCN(c2ccc3cn[nH]c3c2)CC1 | 26 |  |
| O=C(Cc1ccc(Cl)c(Cl)c1)N1CCN(c2ccc3c(cnn3Cc3ccccc3)n2)CC1 | 45 |  |
| O=C(Cc1ccc(Cl)c(Cl)c1)N1CCN(c2ccc3nonc3c2)CC1 | 24 |  |
| O=C(Nc1ccc(Cl)c(Cl)c1)N1CCN(c2nc3ccccc3[nH]2)CC1 | 17 |  |
| O=C(Nc1ccc(Cl)c(Cl)c1)N1CCN(c2ccccc2)CC1 | 20 |  |
| O=C(Nc1ccc(Cl)c(Cl)c1)N1CCN(c2ccc3nnc(C(F)(F)F)n3n2)CC1 | 11 |  |
| O=C(Nc1ccc(Cl)cc1)N1CCN(c2ccc3nncn3n2)CC1 |  | EC50 [9]: 2.1 µM |
| CC(=O)Oc1ccccc1C(=O)Nc1ncc([N+](=O)[O-])s1 [NITAZOXANIDE] | 3.7 |  |
